Compound activity deposited in PubChem by Broad Institute.
Compounds with a hit are over-represented: about 2.1% of the library has one in this group of screens.
SR-BI DiI inh: inhibitors of SR-BI mediated HDL lipid uptake, primary screen, ldlA[mSR-BI] cells, fluorescence, single point; Scavenger receptor class B member 1 (Mus musculus), Q61009; ldlA[mSR-BI] CHO cells, DiI-HDL uptake fluorescence, 3 h; inhibition, % at 12.5 µM; 0.96% of 320,000 active; AID 488896, 2010;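 active = mean replicate inhibition of at least 70% and a set share of replicates each scoring 70 or more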
Target sequence (Q61009 whole entry, looked up): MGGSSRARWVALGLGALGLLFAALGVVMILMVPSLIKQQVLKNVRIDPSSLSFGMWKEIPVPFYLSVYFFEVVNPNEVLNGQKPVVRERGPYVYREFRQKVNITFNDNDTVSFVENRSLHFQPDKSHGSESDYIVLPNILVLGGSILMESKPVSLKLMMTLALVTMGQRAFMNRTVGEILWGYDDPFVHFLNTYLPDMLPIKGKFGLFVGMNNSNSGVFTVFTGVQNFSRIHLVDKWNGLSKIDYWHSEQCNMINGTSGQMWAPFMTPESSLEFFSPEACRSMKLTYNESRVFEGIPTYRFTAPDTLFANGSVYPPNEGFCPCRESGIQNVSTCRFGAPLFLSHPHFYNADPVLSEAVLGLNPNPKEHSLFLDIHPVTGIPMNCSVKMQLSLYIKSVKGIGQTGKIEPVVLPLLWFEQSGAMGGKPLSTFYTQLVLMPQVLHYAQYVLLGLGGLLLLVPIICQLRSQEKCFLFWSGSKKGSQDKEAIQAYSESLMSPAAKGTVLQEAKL
CAL PDZ FP-1: CAL PDZ peptide-binding inhibitors, primary screen, biochemical, fluorescence polarization, Cer-tagged CAL PDZ, HTS | Golgi-associated PDZ and coiled-coil motif-containing protein (Homo sapiens), Q9HD26 | purified CAL PDZ, TMR-peptide fluorescence polarization, 1 h | inhibition, % at 20 µM | 0.02% of 330,000 active | AID 504414, 2011;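 active = highest replicate inhibition of at least 40%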
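Read-out basis: mP drop reported as inhibition | Assay system: Tagged CAL PDZ protein CerCALP, purified | Benchmarks: Unlabelled peptide for full inhibition, DMSO wells as neutral | Schedule: 1 h incubation at room temperature before polarization reading | Buffer or medium: Sodium phosphate/NaCl buffer pH 7.4 with TCEP, IgG, Thesit | Doses: Single point, 20 µM | Measured by: Fluorescence polarization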
SR-BI uptake up: activators of SR-BI mediated DiI-HDL uptake, primary screen, ldlA[mSR-BI] CHO cells, DiI fluorescence. 3 h; 100 = double the neutral-control signal. activation, % at 12.5 µM. 0.096% of 320,000 active;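 active = mean replicate activation of at least 60% and every replicate at or above 60%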
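Test system: SR-BI-overexpressing, LDLR-lacking CHO cells; Medium: Ham's F12 with 0.5% BSA, HEPES 25 mM, pH 7.4; Schedule: 3 h, 37 °C; Technique: bottom-read fluorescence, 550/595 nm.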
CAL PDZ FP-2: untagged CAL PDZ binding inhibitors, primary screen, biochemical, fluorescence polarization, HTS; Golgi-associated PDZ and coiled-coil motif-containing protein (Homo sapiens), Q9HD26; purified CAL PDZ, TMR-peptide fluorescence polarization, 1 h; inhibition, % at 24.9 µM; 0.92% of 300,000 active; AID 602252, 2012;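 active = mean inhibition of at least 30% with at least half of replicates also reaching 30%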
ARNT-TACC3 inh: disruptors of ARNT/TACC3 protein interaction, primary screen, biochemical, AlphaScreen, single concentration; 0.66% of 390,000 active; inhibition, % at 9.99 µM; AlphaScreen His-ARNT PAS-B/GST-TACC3 binding, luminescence; TACC3 fragment carries E629A point mutation; AID 623870, 2012;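 active = mean inhibition of replicates at least 50% and at least half of replicates each reaching 50%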
miR122 inh: miR-122 Renilla sensor signal increase in Huh7, primary screen, miR-122 inhibitor project, cell-based, single point, plate reader. Huh7 miR-122 Renilla luciferase sensor, 48 h; neutral wells = 0, positive control = 100. activation (reporter increase), % at 12.5 µM. 0.3% of 340,000 active. AID 602342, 2012;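 active = mean replicate activation score at least 90 and every replicate individually at or above 90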;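 also: higher luciferase means less miR-122 activity so hits act as miR-122 inhibitors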
ARNT Alpha ctr-1: AlphaScreen signal interference compounds, dose response, artefact control for ARNT-TACC3 interaction inhibitor project, biochemical, luminescence, cherry-pick. shares compounds with ARNT-TACC3 inh. His-ARNT PASB-GST AlphaScreen artifact counter-screen. AC50, µM (top dose mostly 68 µM). 50% of 1,200 active. AID 651705, 2012;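 active = every separate test run was called active for a drop in luminescence, with AC50 within twice the top valid dose, actives reach about 71 µM in these data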
ARNT Alpha ctr-2: AlphaScreen signal interference by compounds, dose response, artefact control for ARNT/TACC3 disruptor project, biochemical, dual-tagged ARNT, dry powder | AID 720564, 2013 | Dual-tagged His-ARNT PASB-GST AlphaScreen artifact counter-screen | AC50, µM | shares compounds with ARNT-TACC3 inh | 70% of 45 active;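 active = luminescence drop, with half-maximal potency fitted within twice the sample's top valid dose, cut at about 70 µM in these data; inactive = the rest, including signal moving the wrong way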
Large screens that a line does not name were inactive (follow-up assays come after a bar, where shown).

Cc1ccc(S(=O)(=O)N(C)Cc2ccc(C(=O)NN=C(CC(C)C)CC(C)C)cc2)cc1	none (no result: miR122 inh)
C[C@H]1CN([C@@H](C)CO)C(=O)c2cccc(NS(=O)(=O)c3ccc(Cl)cc3)c2O[C@@H]1CN(C)Cc1ccc(Cl)c(Cl)c1	none (no result: SR-BI DiI inh, CAL PDZ FP-1, SR-BI uptake up, CAL PDZ FP-2)
COc1ccccc1Nc1cc2cc(Br)ccc2c(=O)[nH]1	ARNT-TACC3 inh 55 | ARNT Alpha ctr-1 inactive
Cc1nnc(NC(=O)C2CCN(S(=O)(=O)c3cc([N+](=O)[O-])ccc3Cl)CC2)o1	ARNT-TACC3 inh 52 | ARNT Alpha ctr-1 inactive
COc1ccc(NC(=O)N2CCCCCC2)c(OC)c1	none (no result: CAL PDZ FP-2, miR122 inh)
CCC(=O)N(C)C[C@H]1Oc2cc(C3=CCCCC3)ccc2S(=O)(=O)N([C@@H](C)CO)C[C@H]1C	none (no result: SR-BI DiI inh, CAL PDZ FP-1, SR-BI uptake up, CAL PDZ FP-2, ARNT-TACC3 inh)
O=C(N[C@@H]1CC[C@@H](CCn2cc(-c3ccccn3)nn2)O[C@H]1CO)c1cccnc1	ARNT-TACC3 inh 71 (no result: SR-BI DiI inh, CAL PDZ FP-1, SR-BI uptake up, CAL PDZ FP-2, miR122 inh) | ARNT Alpha ctr-1 37µM
O=c1[nH]c(C2CCN(S(=O)(=O)c3ccc4c(c3)OCCO4)CC2)nc2c1nnn2Cc1cccc(F)c1	none (no result: SR-BI DiI inh, SR-BI uptake up, miR122 inh)
O=C(COc1ccc([N+](=O)[O-])cc1)Nc1nc(-c2ccccn2)cs1	ARNT-TACC3 inh 63 | ARNT Alpha ctr-1 48µM
COc1ccccc1NC(=O)c1ccc(Br)o1	none (no result: CAL PDZ FP-1)
COc1cccc(NC(=O)N[C@H]2C=C[C@H](CC(=O)N3CCCCC3)O[C@H]2CO)c1	none (no result: SR-BI DiI inh, CAL PDZ FP-1, SR-BI uptake up, CAL PDZ FP-2, miR122 inh)
O=C(C1CCCC1)N1CCCCN2[C@H](CO)[C@@H](c3ccc(C#CC4CC4)cc3)[C@H]2C1	none (no result: SR-BI DiI inh, CAL PDZ FP-1, SR-BI uptake up, CAL PDZ FP-2)
O=C(Nc1ccc(F)cc1)Nc1cc(OCC(F)(F)F)cc(OCC(F)(F)F)c1	SR-BI DiI inh inconclusive (no result: miR122 inh)
O=C(Nc1nc(-c2ccccn2)cs1)C1COc2ccccc2O1 (stereo not drawn)	ARNT-TACC3 inh 71 (no result: CAL PDZ FP-2) | ARNT Alpha ctr-1 29µM
COc1cc(NC(=O)C(=O)Nc2ccc3nc4n(c(=O)c3c2)CCCCC4)cc(OC)c1OC	ARNT-TACC3 inh 50 (no result: SR-BI DiI inh, SR-BI uptake up) | ARNT Alpha ctr-1 inactive
Cc1ccc(C(=O)Nc2nc(-c3ccccc3)cs2)o1	none (no result: SR-BI DiI inh, CAL PDZ FP-1, SR-BI uptake up, CAL PDZ FP-2, ARNT-TACC3 inh, miR122 inh) | ARNT Alpha ctr-2 inactive
C[C@H]1CN([C@@H](C)CO)C(=O)c2cc(NC(=O)C3CC3)ccc2O[C@H]1CN(C)C	none (no result: SR-BI DiI inh, CAL PDZ FP-1, SR-BI uptake up, CAL PDZ FP-2)
CC(C)n1ncc2c(C(=O)Nc3ccc(S(C)(=O)=O)cc3)cc(C3CC3)nc21	none
Cc1ccc(C(=O)Nc2nc(-c3ccccn3)cs2)o1	ARNT-TACC3 inh 60 (no result: miR122 inh) | ARNT Alpha ctr-1 23µM | ARNT Alpha ctr-2 9.9
O=C(Nc1nc(-c2ccccn2)cs1)c1ccc([N+](=O)[O-])o1	ARNT-TACC3 inh 61 | ARNT Alpha ctr-1 17µM
O=C(Nc1nc(-c2ccccn2)cs1)c1cc(Cl)ccc1[N+](=O)[O-]	ARNT-TACC3 inh 58 (no result: miR122 inh) | ARNT Alpha ctr-1 18µM
C[C@@H]1CN([C@H](C)CO)C(=O)c2cc(NS(=O)(=O)c3ccc(F)cc3)ccc2O[C@@H](C)CCCCO[C@@H]1CN(C)Cc1ccncc1	none (no result: SR-BI DiI inh, CAL PDZ FP-1, SR-BI uptake up, CAL PDZ FP-2)
O=C(N[C@@H]1CC[C@H](CCn2cc(-c3ccccn3)nn2)O[C@H]1CO)c1cccnc1	ARNT-TACC3 inh 84 (no result: SR-BI DiI inh, CAL PDZ FP-1, SR-BI uptake up, CAL PDZ FP-2, miR122 inh) | ARNT Alpha ctr-1 44µM
